Assay results as given in ChEMBL document CHEMBL1137418, “Neurosteroid analogues. 11. Alternative ring system scaffolds: gamma-aminobutyric acid receptor modulation and anesthetic actions of benz[f]indenes” (J Med Chem, 2006).
Active and inactive are the calls of the source. No cut-off for these calls is given here.

Assays:
[1] = target: GABA-A receptor; anion channel; experiment: Displacement of [35S]TBPS from GABA-A receptor in rat brain membrane; assay type: cell membranes
Procedure, shortened: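 Rat brain membranes were used to measure noncompetitive displacement of [35S]-TBPS from the picrotoxin site of GABAA receptors. Hill slopes were also derived. Results come from duplicate experiments run in triplicate, with error as SEM.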

[2] = target: T1, GABA-A receptor; alpha-1/beta-2/gamma-2 (Rattus norvegicus) (UniProt P18508+P62813+P63138); experiment: Activity at rat GABA-Aalpha1 receptor plus beta-2-gamma-2L expressed in Xenopus laevis oocyte assessed as ratio of GABA-mediated current in presence to absence of compound at 0.1 uM; assay type: functional
[3] = target: T1, GABA-A receptor; alpha-1/beta-2/gamma-2 (Rattus norvegicus); experiment: Activity at rat GABA-Aalpha1 receptor plus beta2gamma2L expressed in Xenopus laevis oocyte assessed as ratio of GABA-mediated current in presence to absence of compound at 1 uM; assay type: functional
[4] = target: T1, GABA-A receptor; alpha-1/beta-2/gamma-2 (Rattus norvegicus); experiment: Activity at rat GABA-Aalpha1 receptor plus beta-2-gamma-2L expressed in Xenopus laevis oocyte assessed as ratio of GABA-mediated current in presence to absence of compound at 10 uM; assay type: functional
Xenopus laevis [5] = species: Xenopus laevis; experiment: Loss of righting reflex in Xenopus laevis tadpole; assay type: functional
Procedure, shortened: (§1)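 Xenopus tadpoles were scored for loss of righting response and, separately, loss of swimming response. N = 10 animals were tested at each of five or more concentrations, and error is given as SEM.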

Xenopus laevis [6] = species: Xenopus laevis; experiment: Loss of swimming reflex in Xenopus laevis tadpole; assay type: functional; procedure, shortened: as §1
[7] = target: T1, GABA-A receptor; alpha-1/beta-2/gamma-2 (Rattus norvegicus); experiment: Activity at rat GABA-Aalpha1 receptor plus beta-2-gamma-2L expressed in Xenopus laevis oocyte assessed as ratio of current evoked by compound alone in absence of GABA to current evoked by 2 uM GABA at 10 uM
Xenopus laevis [8] = species: Xenopus laevis; experiment: Loss of swimming reflex in Xenopus laevis tadpole at 10 uM; assay type: functional, organism-based
Xenopus laevis [9] = species: Xenopus laevis; experiment: Loss of righting reflex in Xenopus laevis tadpole at 10 uM; assay type: functional, organism-based

SMILES	IC50 [1] [µM]	Ratio [2]	Ratio [3]	Ratio [4]	ED50 (Xenopus laevis [5]) [µM]	ED50 (Xenopus laevis [6]) [µM]	Ratio [7]	Activity (Xenopus laevis [8])	Activity (Xenopus laevis [9])
C[C@]12CC[C@@H](O)C[C@H]1CC[C@@H]1[C@@H]2CC[C@]2(C)[C@@H](C#N)CC[C@@H]12	0.072	2.02	10.4	20.6	0.08	0.36	0.09		
CC(=O)[C@H]1CC[C@H]2[C@@H]3CC[C@@H](CCO)C[C@H]3CC[C@]12C	1.17	0.91	0.96	3.63	1.09	3.15	0.14		
C[C@]12CC[C@@H]3C[C@H](CCO)CC[C@H]3[C@@H]1CCC2=O	4.17	0.99	1.03	1.05	16.4		0.03	inactive	
C[C@]12CC[C@@H]3C[C@@H](CCO)CC[C@H]3[C@@H]1CC[C@@H]2C#N	0.13	1.45	3.65	7.42	0.14	1.73	0.01		
C[C@]12CC[C@@H]3C[C@@H](CCO)CC[C@H]3[C@@H]1CCC2=O	5.42	0.95	1.22	2.11	8.1		-0.16	inactive	
C[C@]12CC[C@@H]3C[C@H](CCO)CC[C@H]3[C@@H]1CC[C@@H]2C#N	0.58	1.29	2.33	12.2	0.79	5.5	0.54		
CC(=O)[C@H]1CC[C@H]2[C@@H]3CC[C@H](CCO)C[C@H]3CC[C@]12C	0.13	1.27	3.79	9.35	1.04	2.84	0.13		
C[C@]12CC[C@@H](O)C[C@@H]1CC[C@@H]1[C@@H]2CC[C@]2(C)[C@@H](C#N)CC[C@@H]12	0.05	1.44	5.65	8.28	0.07	0.71	0.66		
CC(=O)[C@H]1CC[C@H]2CC3C[C@H](CCO)CC[C@@H]3C[C@@]21C (single isomer, unassigned)					>10			inactive	
CC(=O)[C@H]1CC[C@H]2CC3C[C@@H](CCO)CC[C@@H]3C[C@@]21C (single isomer, unassigned)	2.05				6.63	17.3			
C[C@]12C[C@H]3CC[C@H](CCO)CC3C[C@@H]1CCC2=O (single isomer, unassigned; 1a) [listing 1 of 2 here]	5.01				4.01				
C[C@]12C[C@H]3CC[C@H](CCO)CC3C[C@@H]1CCC2=O (single isomer, unassigned; 1a) [listing 2 of 2 here]		1	1	2.42			-0.02	inactive	
C[C@]12C[C@H]3CC[C@@H](CCO)CC3C[C@@H]1CCC2=O (single isomer, unassigned; 1b) [listing 1 of 2 here]	3.92								
C[C@]12C[C@H]3CC[C@@H](CCO)CC3C[C@@H]1CCC2=O (single isomer, unassigned; 1b) [listing 2 of 2 here]		0.9	1.08	3.54			-0.02	inactive	inactive
C[C@]12C[C@H]3CC[C@@H](CCO)CC3C[C@@H]1CCC2=O (single isomer, unassigned; 1c) [listing 1 of 2 here]	> 30								
C[C@]12C[C@H]3CC[C@@H](CCO)CC3C[C@@H]1CCC2=O (single isomer, unassigned; 1c) [listing 2 of 2 here]		0.93	0.9	1.02			-0.01	inactive	inactive
C[C@]12C[C@H]3CC[C@H](CCO)CC3C[C@@H]1CCC2=O (single isomer, unassigned; 1d) [listing 1 of 2 here]	> 10				10				
C[C@]12C[C@H]3CC[C@H](CCO)CC3C[C@@H]1CCC2=O (single isomer, unassigned; 1d) [listing 2 of 2 here]		1.02	1.04	1.21			-0.05	inactive	
C[C@]12C[C@H]3CC[C@H](CCO)CC3C[C@@H]1CC[C@@H]2C#N (single isomer, unassigned; 2a) [listing 1 of 2 here]	1.22				4.78	17.3			
C[C@]12C[C@H]3CC[C@H](CCO)CC3C[C@@H]1CC[C@@H]2C#N (single isomer, unassigned; 2a) [listing 2 of 2 here]		1.02	1.29	3.9			0		
C[C@]12C[C@H]3CC[C@@H](CCO)CC3C[C@@H]1CC[C@@H]2C#N (single isomer, unassigned; 2b) [listing 1 of 2 here]	0.52				2.88	5.48			
C[C@]12C[C@H]3CC[C@@H](CCO)CC3C[C@@H]1CC[C@@H]2C#N (single isomer, unassigned; 2b) [listing 2 of 2 here]		1.02	2.11	7.21			0.01		
C[C@]12C[C@H]3CC[C@@H](CCO)CC3C[C@@H]1CC[C@@H]2C#N (single isomer, unassigned; 2c) [listing 1 of 2 here]	1.98				3				
C[C@]12C[C@H]3CC[C@@H](CCO)CC3C[C@@H]1CC[C@@H]2C#N (single isomer, unassigned; 2c) [listing 2 of 2 here]		1.01	1.14	3.23			-0.01	inactive	
C[C@]12C[C@H]3CC[C@H](CCO)CC3C[C@@H]1CC[C@@H]2C#N (single isomer, unassigned; 2d) [listing 1 of 2 here]	1.9				5.12	17.3			
C[C@]12C[C@H]3CC[C@H](CCO)CC3C[C@@H]1CC[C@@H]2C#N (single isomer, unassigned; 2d) [listing 2 of 2 here]		0.98	1.03	2.17			0.01		
C[C@]12CC[C@@H](O)C[C@@H]1CC[C@@H]1[C@@H]2CC[C@]2(C)C(=O)CC[C@@H]12 [ANDROSTERONE]	0.41	0.97	1.41	5.44	3.38		0.02	inactive	
CC(=O)[C@H]1CC[C@H]2[C@@H]3CC[C@H]4C[C@H](O)CC[C@]4(C)[C@H]3CC[C@]12C [BREXANOLONE]		1.26	3.89	9.65	0.42	5.5	0.37		
CC(=O)[C@H]1CC[C@H]2[C@@H]3CC[C@@H]4C[C@H](O)CC[C@]4(C)[C@H]3CC[C@]12C [ELTANOLONE]		1.2	2.82	9.77	0.06	0.3	0.06		
C[C@]12CC[C@@H](O)C[C@H]1CC[C@@H]1[C@@H]2CC[C@]2(C)C(=O)CC[C@@H]12 [ETIOCHOLANOLONE]	4.14	0.89	0.87	1.39	>10		0	inactive	
